Measured values published in the array DNA melting data of Ke et al. (doi:10.1101/2024.01.08.574731).

Key:
[1] = folding enthalpy; higher = less favourable; fluorescence melt of hairpins on a sequencing array, two-state fit; conditions: sodium 0.088 M
Summary of the method: (§1)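 Melting temperature and folding enthalpy were obtained by bootstrapped two-state fitting. Fits used Cy3 fluorescence of library hairpins with annealed Cy3 and quencher oligos on a sequenced MiSeq flow cell, imaged in 50 mM Na-HEPES pH 8.0, 25 mM NaCl in 2.5 °C steps up to 60 °C and normalised to pre-quench Cy3 and control constructs. Four replicates were combined by inverse-variance weighting, and fitted temperatures were raised by 9.35 °C to match UV melts.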

[2] = melting temperature; fluorescence melt of hairpins on a sequencing array, two-state fit, raised by 9.35 °C to match UV melts; conditions: sodium 0.088 M
Summary of the method: as §1

Sequence | folding enthalpy [1] | Tm [2]
GATCCGCCATCGGATC ((((((....)))))) | -37 kcal/mol | 57.4 °C
GATCCGCCGACGGATC ((((((....)))))) | -38 kcal/mol | 58.3 °C
GATCCGCCGCCGGATC ((((((....)))))) | -42.4 kcal/mol | 59 °C
GATCCGCGAAAGCGAATC (((.(((....))).))) | -20.2 kcal/mol | 49.2 °C
GATCCGCGCACGGATC ((((((....)))))) | -39.2 kcal/mol | 59.1 °C
GATCCGCGCCCGGATC ((((((....)))))) | -45.8 kcal/mol | 56.5 °C
GATCCGCGGACGGATC ((((((....)))))) | -37.5 kcal/mol | 56.2 °C
GATCCGCGGCCGGATC ((((((....)))))) | -38.4 kcal/mol | 56 °C
GATCCGCGTTCGGATC ((((((....)))))) | -36 kcal/mol | 59 °C
GATCCGCTGCGGATC ((((((...)))))) | -48.3 kcal/mol | 57.5 °C
GATCCGCTTACGGATC ((((((....)))))) | -37.3 kcal/mol | 59 °C
GATCCGGAACCGGATC ((((((....)))))) | -39.9 kcal/mol | 62.5 °C
GATCCGGACTCGGATC ((((((....)))))) | -49.4 kcal/mol | 59.2 °C
GATCCGGAGCCGGATC ((((((....)))))) | -60.6 kcal/mol | 56.3 °C
GATCCGGCGTCGGATC ((((((....)))))) | -45.3 kcal/mol | 58.2 °C
GATCCGGCTACGGATC ((((((....)))))) | -40.2 kcal/mol | 67.8 °C
GATCCGGCTGCGGATC ((((((....)))))) | -38.4 kcal/mol | 61 °C
GATCCGGGAAACCAGATC ((((.((....)).)))) | -27.8 kcal/mol | 35.6 °C
GATCCGGGAAACCGGGTC ((.((((....)))).)) | -41.6 kcal/mol | 54.5 °C
GATCCGGGACGGATC ((((((...)))))) | -37.1 kcal/mol | 68.9 °C
GATCCGGGATCGGATC ((((((....)))))) | -40.1 kcal/mol | 61.9 °C
GATCCGGGCGCGGATC ((((((....)))))) | -39 kcal/mol | 59.8 °C
GATCCGGTATCGGATC ((((((....)))))) | -42.5 kcal/mol | 63.5 °C
GATCCGGTCACGGATC ((((((....)))))) | -34.7 kcal/mol | 69.3 °C

Sequence | folding enthalpy [1] | Tm [2]
GATCCGGTGCCGGATC ((((((....)))))) | -59.2 kcal/mol | 58 °C
GATCCGTAACGGATC ((((((...)))))) | -34.1 kcal/mol | 57.6 °C
GATCCGTACACGGATC ((((((....)))))) | -43.2 kcal/mol | 61.2 °C
GATCCGTACCCGGATC ((((((....)))))) | -39 kcal/mol | 56.4 °C
GATCCGTAGCCGGATC ((((((....)))))) | -47.9 kcal/mol | 56.1 °C
GATCCGTCATCGGATC ((((((....)))))) | -39 kcal/mol | 59.3 °C
GATCCGTCCCGGATC ((((((...)))))) | -39.4 kcal/mol | 61 °C
GATCCGTCTACGGATC ((((((....)))))) | -45.5 kcal/mol | 63.7 °C
GATCCGTCTGCGGATC ((((((....)))))) | -44.5 kcal/mol | 61.1 °C
GATCCGTGCCGGATC ((((((...)))))) | -44.5 kcal/mol | 57.9 °C
GATCCGTGGACGGATC ((((((....)))))) | -41 kcal/mol | 62.9 °C
GATCCGTGGGCGGATC ((((((....)))))) | -30.1 kcal/mol | 66.1 °C
GATCCGTGTCCGGATC ((((((....)))))) | -34 kcal/mol | 57.5 °C
GATCCGTTCACGGATC ((((((....)))))) | -51 kcal/mol | 67.4 °C
GATCCGTTGCGGATC ((((((...)))))) | -43 kcal/mol | 57.3 °C
GATCCTAAATAGGATC ((((((....)))))) | -35.8 kcal/mol | 49.2 °C
GATCCTAACGAGGATC ((((((....)))))) | -44.8 kcal/mol | 50.6 °C
GATCCTAAGAAGGATC ((((((....)))))) | -35.3 kcal/mol | 48 °C
GATCCTAAGAGGATC ((((((...)))))) | -29.6 kcal/mol | 53.8 °C
GATCCTAATAGGATC ((((((...)))))) | -27.7 kcal/mol | 51.9 °C
GATCCTACATAGGATC ((((((....)))))) | -35.5 kcal/mol | 52.8 °C
GATCCTACGAGGATC ((((((...)))))) | -29.5 kcal/mol | 53.4 °C
GATCCTACTGAGGATC ((((((....)))))) | -39.7 kcal/mol | 50.6 °C
GATCCTAGAAGGATC ((((((...)))))) | -40.9 kcal/mol | 53.4 °C

Sequence | folding enthalpy [1] | Tm [2]
GATCCTAGCAAGGATC ((((((....)))))) | -33.2 kcal/mol | 52.8 °C
GATCCTATCAAGGATC ((((((....)))))) | -34.3 kcal/mol | 54.6 °C
GATCCTCAATAGGATC ((((((....)))))) | -34.2 kcal/mol | 49.5 °C
GATCCTCAGTAGGATC ((((((....)))))) | -35.4 kcal/mol | 49.9 °C
GATCCTCCAAAGGATC ((((((....)))))) | -28.8 kcal/mol | 50.4 °C
GATCCTCCCCAGGATC ((((((....)))))) | -43.7 kcal/mol | 50.4 °C
GATCCTCCCTAGGATC ((((((....)))))) | -39.7 kcal/mol | 50.8 °C
GATCCTCCGAGGATC ((((((...)))))) | -33.1 kcal/mol | 53.1 °C
GATCCTCGAAGGATC ((((((...)))))) | -26.7 kcal/mol | 50.1 °C
GATCCTCGATAGGATC ((((((....)))))) | -29.4 kcal/mol | 50.2 °C
GATCCTCGCAAGGATC ((((((....)))))) | -32.6 kcal/mol | 54.8 °C
GATCCTCGCCAGGATC ((((((....)))))) | -37.4 kcal/mol | 50.7 °C
GATCCTCTAAAGGATC ((((((....)))))) | -39.3 kcal/mol | 52.4 °C
GATCCTCTAGAGGATC ((((((....)))))) | -42.6 kcal/mol | 56.4 °C
GATCCTGCGAGGATC ((((((...)))))) | -33.7 kcal/mol | 53.9 °C
GATCCTGCGTAGGATC ((((((....)))))) | -44.2 kcal/mol | 51.4 °C
GATCCTGCTGAGGATC ((((((....)))))) | -52.2 kcal/mol | 51.4 °C
GATCCTGCTTAGGATC ((((((....)))))) | -42.9 kcal/mol | 52.4 °C
GATCCTGGAAGGATC ((((((...)))))) | -31.6 kcal/mol | 62.8 °C
GATCCTGGCAGGATC ((((((...)))))) | -39.7 kcal/mol | 57.7 °C
GATCCTGGCGAGGATC ((((((....)))))) | -48.3 kcal/mol | 54.6 °C
GATCCTGTAGAGGATC ((((((....)))))) | -36 kcal/mol | 55.5 °C
GATCCTGTCAGGATC ((((((...)))))) | -36.7 kcal/mol | 56.5 °C
GATCCTGTCCAGGATC ((((((....)))))) | -48.3 kcal/mol | 58.1 °C

Sequence | folding enthalpy [1] | Tm [2]
GATCCTGTGAGGATC ((((((...)))))) | -32.3 kcal/mol | 53.3 °C
GATCCTGTTAAGGATC ((((((....)))))) | -48.7 kcal/mol | 65.7 °C
GATCCTTAAAAGGATC ((((((....)))))) | -41.7 kcal/mol | 49.7 °C
GATCCTTAATAGGATC ((((((....)))))) | -39.1 kcal/mol | 50.1 °C
GATCCTTACAGGATC ((((((...)))))) | -34.2 kcal/mol | 56 °C
GATCCTTATGAGGATC ((((((....)))))) | -37.1 kcal/mol | 53.3 °C
GATCCTTCAAGGATC ((((((...)))))) | -36.9 kcal/mol | 54.7 °C
GATCCTTCATAGGATC ((((((....)))))) | -39.5 kcal/mol | 52.4 °C
GATCCTTCGAAGGATC ((((((....)))))) | -49.6 kcal/mol | 54.1 °C
GATCCTTCGAGGATC ((((((...)))))) | -28.7 kcal/mol | 54.4 °C
GATCCTTCTGAGGATC ((((((....)))))) | -38.4 kcal/mol | 53.7 °C
GATCCTTGGAGGATC ((((((...)))))) | -42 kcal/mol | 50.4 °C
GATCCTTTAAAGGATC ((((((....)))))) | -40.9 kcal/mol | 53.4 °C
GATCCTTTGAAGGATC ((((((....)))))) | -36 kcal/mol | 52.4 °C
GATCCTTTTTAGGATC ((((((....)))))) | -34.7 kcal/mol | 53.9 °C
GATCGAAAGCTCGATC ((((((....)))))) | -29.6 kcal/mol | 48.7 °C
GATCGAAAGTCGATC ((((((...)))))) | -30.5 kcal/mol | 48.8 °C
GATCGAACAGTCGATC ((((((....)))))) | -31.4 kcal/mol | 47.7 °C
GATCGAACATCGATC ((((((...)))))) | -37.3 kcal/mol | 49 °C
GATCGAACCTCGATC ((((((...)))))) | -34.4 kcal/mol | 50.7 °C
GATCGAAGAATCGATC ((((((....)))))) | -28.4 kcal/mol | 47.1 °C
GATCGAAGAGTCGATC ((((((....)))))) | -31.6 kcal/mol | 47.5 °C
GATCGAAGCGTCGATC ((((((....)))))) | -39.9 kcal/mol | 51.1 °C
GATCGAAGGTCGATC ((((((...)))))) | -25.6 kcal/mol | 50.9 °C
